One may read the inhibition as the relative decrease from the control value, in per cent. What is called IC50 is the concentration that gives 50% inhibition.

Structures are written as SMILES. Active and inactive are the calls of the source. The rule behind the calls is not given here.

The test system of assay [1] is A-375. Description: Induction of apoptosis in human A-375 cells assessed as early apoptotic cells at 2 uM incubated for 48 hrs by annexin V-FITC and PI staining based flow cytometry (reference value: 1.34 %). The assay is classed as functional. For orientation: Flow cytometry measures light scatter and fluorescence of single cells or particles in a stream.
The subject of assay [2] is HCT-116. In words: Antiproliferative activity against human HCT-116 cells assessed as reduction in cell growth at 2 uM incubated for 72 hrs by CCK-8 assay relative to control. The assay is classed as functional. In general terms: Formazan colour is commonly taken as a measure of viable cells.
Assay [3] has as its system A-375. In words: Antiproliferative activity against human A-375 cells assessed as reduction in cell growth incubated for 72 hrs by CCK-8 assay. To be noted: A-375, 72 h. The class given is functional, cell-based. Summed up:
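IC50 by CCK-8 assay across five solid-tumour lines (HCT116, HepG2, H460, HeLa, A375). Run only for compounds chosen after the single-concentration screen, with CS055 and roscovitine as references.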

The target in a further assay is Histone deacetylase 1 (Homo sapiens, UniProt Q13547). In words: Inhibition of recombinant human HDAC1 using SIRT1 as substrate incubated for 10 mins followed by substrate addition and measured after 30 mins by fluorescence based assay. Summed up: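 IC50 values reported as means of at least two separate determinations, expressed as mean ±SD.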
Histone deacetylase 1, sequence (Q13547 whole entry): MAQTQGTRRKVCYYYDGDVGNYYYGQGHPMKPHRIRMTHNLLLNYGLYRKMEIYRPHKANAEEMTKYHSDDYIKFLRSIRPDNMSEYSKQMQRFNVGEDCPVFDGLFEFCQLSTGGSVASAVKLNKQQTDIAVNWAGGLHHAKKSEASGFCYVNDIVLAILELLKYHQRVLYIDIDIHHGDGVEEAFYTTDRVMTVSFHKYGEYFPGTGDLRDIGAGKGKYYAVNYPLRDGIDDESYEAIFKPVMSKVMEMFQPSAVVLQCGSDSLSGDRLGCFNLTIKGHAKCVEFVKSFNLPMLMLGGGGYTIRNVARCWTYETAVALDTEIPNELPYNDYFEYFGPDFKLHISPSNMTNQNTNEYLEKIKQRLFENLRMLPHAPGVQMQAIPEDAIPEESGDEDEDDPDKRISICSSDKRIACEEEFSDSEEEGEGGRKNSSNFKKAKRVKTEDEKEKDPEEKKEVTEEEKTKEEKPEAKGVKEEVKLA
Another assay concerns the target CDK2/Cyclin A2 (Homo sapiens, UniProt P24941). Description: Inhibition of recombinant human N-terminal GST-tagged CDK2/CyclinA2 expressed in baculovirus infected Sf21 cells using histone H1 as substrate incubated for 10 mins by luminescence based assay.
Assay [4] relates to A-375. In words: Cytotoxicity against human A-375 cells assessed as effect on cell morphology at 0.5 to 8 micromol incubated for 48 hrs by microscopic analysis. The class given is functional, cell-based. The settings on record: dose 0.5-8 µmol. Summed up:
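Five cancer cell lines treated with compound or DMSO (0.1 %) for 48 h. Morphology inspected by light microscopy at 10× objective.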

Assay [5] has as its system HeLa. Description: Induction of cell cycle arrest in human HeLa cells assessed as reduction in G0/G1 phase at 0.5 to 2 uM incubated for 24 hrs by PI staining based flow cytometry. The assay is classed as functional. The settings on record: dose 0.5-2 µM. In outline: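 Treatment at 2, 1 and 0.5 μM for 24 h, alongside CS055 and roscovitine, against a DMSO (0.1 %) blank. Cells then stained with propidium iodide and analyzed by flow cytometry.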

Assay [6] concerns A-375. Description: Induction of apoptosis in human A-375 cells assessed as early apoptotic cells at 0.5 uM incubated for 48 hrs by annexin V-FITC and PI staining based flow cytometry (reference value: 1.34 %). The class given is functional.
Assay [7] deals with HCT-116. In words: Induction of apoptosis in human HCT-116 cells assessed as viable cells at 0.5 uM incubated for 48 hrs by annexin V-FITC and PI staining based flow cytometry (reference value: 93.9 %). To be noted: read-out: Activity. The class given is functional.
Assay [8] has as its system HCT-116. Description: Induction of apoptosis in human HCT-116 cells assessed as late apoptotic cells at 0.5 uM incubated for 48 hrs by annexin V-FITC and PI staining based flow cytometry (reference value: 1.88 %). The class given is functional.
The test system of assay [9] is NCI-H460. Description: Induction of apoptosis in human NCI-H460 cells assessed as late apoptotic cells at 2 uM incubated for 48 hrs by annexin V-FITC and PI staining based flow cytometry (reference value: 6.11 %). The assay is classed as functional.
Assay [10] has as its system NCI-H460. In words: Induction of apoptosis in human NCI-H460 cells assessed as viable cells at 1 uM incubated for 48 hrs by annexin V-FITC and PI staining based flow cytometry (reference value: 90.4 %). The class given is functional. To be noted: read-out: Activity.
The test system of assay [11] is NCI-H460. Description: Induction of apoptosis in human NCI-H460 cells assessed as necrotic cells at 1 uM incubated for 48 hrs by annexin V-FITC and PI staining based flow cytometry (reference value: 0.632 %). The class given is functional.
For assay [12], the system named is NCI-H460. In words: Induction of apoptosis in human NCI-H460 cells assessed as viable cells at 0.5 uM incubated for 48 hrs by annexin V-FITC and PI staining based flow cytometry (reference value: 90.4 %). The class given is functional. The settings on record: read-out: Activity.
Assay [13] relates to HeLa. Description: Induction of apoptosis in human HeLa cells assessed as late apoptotic cells at 0.5 uM incubated for 48 hrs by annexin V-FITC and PI staining based flow cytometry (reference value: 0.870 %). The assay is classed as functional.
The test system of assay [14] is HCT-116. Description: Induction of apoptosis in human HCT-116 cells assessed as necrotic cells incubated for 48 hrs by annexin V-FITC and PI staining based flow cytometry. The class given is functional, cell-based. To be noted: dose 0.5-2 µM.
Assay [15] has as its target Cyclin-dependent kinase 2 (Homo sapiens) (UniProt P24941). In words: Inhibition of CDK2 in human A-375 cells at 1 uM incubated for 12 hrs by DAPI and immunofluorescence staining based confocal microscopic analysis. The class given is cell-based.
Assay [16] has as its system HeLa. In words: Induction of apoptosis in human HeLa cells assessed as apoptosis rate at 2 uM incubated for 48 hrs by annexin V-FITC and PI staining based flow cytometry relative to control. The class given is functional.

Regarding `Cc1ccc(Nc2nc(Cl)nc3c2ncn3Cc2ccc(C(=O)Nc3ccccc3N)cc2)cc1`, the Activity with A-375 [1] worked out at 7.19%; in the assay on A-375 [6], 10.6%; in the assay on HCT-116 [8], 16.6%; in the assay with NCI-H460 [9], 47.1%; in the assay with NCI-H460 [11] it was 0.871%; in the assay on HeLa [13], 5.47%. For the same compound, the Activity entry with HCT-116 [14] is “Dose-dependent effect”; with HeLa [16], 22.36%. In addition, the inhibition at 2 µM in the assay with HCT-116 [2] worked out at 76.3%. In addition, the IC50 in the assay on A-375 [3] was found to be 470 nM; on Histone deacetylase 1 it was 70.7 nM; at CDK2/Cyclin A2 it was 800 nM. The result in the assay with A-375 [4] and in the assay on HeLa [5] was Active. In addition, the viability at 0.5 µM in the assay with HCT-116 [7] was determined as 21.3%; in the assay with NCI-H460 [12] it was 88.7%. The viability at 1 µM in the assay on NCI-H460 [10] was 63.1%. Moreover, the inhibition result in assay [15] is “Active”.

The record behind these values is ChEMBL document CHEMBL4765302, “Design, synthesis and biological evaluation of novel histone deacetylase1/2 (HDAC1/2) and cyclin-dependent Kinase2 (CDK2) dual inhibitors against malignant cancer” (Eur J Med Chem, 2020).
